Results: ChEMBL document CHEMBL1154693, “Discovery of trans-4-[1-[[2,5-Dichloro-4-(1-methyl-3-indolylcarboxamido)phenyl]acetyl]-(4S)-methoxy-(2S)-pyrrolidinylmethoxy]cyclohexanecarboxylic acid: an orally active, selective very late antigen-4 antagonist” (J Med Chem, 2009)

How the values were obtained:
[1] = Drug level in BALB/c mouse serum at 10 mg/kg, po after 15 mins; type: ADME, organism-based; design: dose 10 mg/kg, route oral; settings: read-out: Drug uptake
Procedure, shortened: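 Serum (final 0.01-10%) assayed in the VLA-4/VCAM-1 binding assay, and concentration estimated from a calibration curve of compound spiked into untreated mouse serum.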

Integrin alpha-4/beta-1 [2] = target: T1, Integrin alpha-4/beta-1 (Homo sapiens, UniProt P05556+P13612); experiment: Inhibition of europium labeled human VCAM1/Fc chimera binding to human VLA-4 alpha-4-beta-1 expressed in Chinese hamster 4B4 cells in presence of 3% HSA by fluorimetric assay; type: cell-based
T1 sequence (P05556 whole entry): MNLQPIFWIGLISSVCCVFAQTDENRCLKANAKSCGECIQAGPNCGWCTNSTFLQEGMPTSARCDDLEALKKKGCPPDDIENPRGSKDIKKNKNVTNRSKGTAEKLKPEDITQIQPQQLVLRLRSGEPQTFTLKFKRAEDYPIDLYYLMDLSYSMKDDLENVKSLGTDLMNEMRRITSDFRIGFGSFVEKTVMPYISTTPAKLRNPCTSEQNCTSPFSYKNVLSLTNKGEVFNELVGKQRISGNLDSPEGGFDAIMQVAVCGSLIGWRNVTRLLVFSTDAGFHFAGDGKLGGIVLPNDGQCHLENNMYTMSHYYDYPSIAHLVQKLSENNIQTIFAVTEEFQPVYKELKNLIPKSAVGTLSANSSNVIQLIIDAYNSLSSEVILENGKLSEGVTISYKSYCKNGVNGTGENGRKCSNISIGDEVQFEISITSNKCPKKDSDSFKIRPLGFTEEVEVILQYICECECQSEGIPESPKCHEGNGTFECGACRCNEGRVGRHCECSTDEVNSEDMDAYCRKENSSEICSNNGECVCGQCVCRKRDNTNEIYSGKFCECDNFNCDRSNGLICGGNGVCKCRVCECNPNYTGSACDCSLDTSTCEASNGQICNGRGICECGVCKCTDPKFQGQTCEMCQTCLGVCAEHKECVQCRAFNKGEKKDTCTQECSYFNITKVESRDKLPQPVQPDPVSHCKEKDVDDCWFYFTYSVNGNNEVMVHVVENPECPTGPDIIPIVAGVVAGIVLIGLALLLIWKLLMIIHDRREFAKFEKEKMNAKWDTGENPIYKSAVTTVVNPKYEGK
T1 sequence (P13612 whole entry): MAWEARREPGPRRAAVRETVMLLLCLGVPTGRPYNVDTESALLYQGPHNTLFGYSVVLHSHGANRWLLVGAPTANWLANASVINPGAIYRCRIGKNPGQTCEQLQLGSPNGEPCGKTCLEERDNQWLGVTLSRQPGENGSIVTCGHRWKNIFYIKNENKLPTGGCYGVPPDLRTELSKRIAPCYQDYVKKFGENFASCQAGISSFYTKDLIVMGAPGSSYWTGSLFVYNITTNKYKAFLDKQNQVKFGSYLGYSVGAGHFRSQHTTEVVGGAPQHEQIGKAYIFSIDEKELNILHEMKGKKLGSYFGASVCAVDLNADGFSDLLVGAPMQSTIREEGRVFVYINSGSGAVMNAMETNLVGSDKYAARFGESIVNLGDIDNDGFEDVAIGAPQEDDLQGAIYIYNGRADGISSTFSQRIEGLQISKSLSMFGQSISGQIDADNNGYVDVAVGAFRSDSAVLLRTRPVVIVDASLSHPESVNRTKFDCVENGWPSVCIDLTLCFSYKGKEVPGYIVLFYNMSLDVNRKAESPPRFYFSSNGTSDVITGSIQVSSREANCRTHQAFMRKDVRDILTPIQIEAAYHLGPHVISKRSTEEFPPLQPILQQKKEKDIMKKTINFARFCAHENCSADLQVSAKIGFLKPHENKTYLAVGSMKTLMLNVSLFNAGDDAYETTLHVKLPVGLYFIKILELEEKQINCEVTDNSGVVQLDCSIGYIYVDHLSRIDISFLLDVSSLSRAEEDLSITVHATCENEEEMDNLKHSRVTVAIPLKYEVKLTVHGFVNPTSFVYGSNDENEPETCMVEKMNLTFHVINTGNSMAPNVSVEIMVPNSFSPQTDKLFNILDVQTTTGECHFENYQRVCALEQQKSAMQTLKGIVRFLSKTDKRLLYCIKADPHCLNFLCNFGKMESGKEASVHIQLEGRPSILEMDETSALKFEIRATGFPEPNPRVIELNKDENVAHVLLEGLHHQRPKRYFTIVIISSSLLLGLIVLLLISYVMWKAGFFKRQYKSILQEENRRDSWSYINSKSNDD
Procedure, shortened: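 CHO-K1 4B4 cells transfected with human α4 and β1, plated at 3 × 10⁵ cells/mL and cultured 2 days, washed with HEPES pH 7.5 buffer containing Ca, Mg, Mn. Compound plus Eu-labeled human VCAM-1/Fc (final 1 nM), with or without human serum albumin, 60 min at room temperature; washed, Eu time-resolved fluorescence read; duplicates.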

Integrin alpha-4/beta-1 [3] = target: T1, Integrin alpha-4/beta-1; experiment: Inhibition of europium labeled human VCAM1/Fc chimera binding to human VLA-4 alpha-4-beta-1 expressed in Chinese hamster 4B4 cells by fluorimetric assay; type: cell-based

concentration at 0.25 h [1] [ng/mL]	IC50 (Integrin alpha-4/beta-1 [2]) [nM]	IC50 (Integrin alpha-4/beta-1 [3]) [nM]	Compound
1100	83	1.9	O=C(Nc1ccc(CC(=O)N2C[C@@H](F)C[C@H]2CO[C@H]2CC[C@H](C(=O)O)CC2)cc1Cl)N1CCc2ccccc21
363	70	3	Cc1ccccc1Nc1nc2ccc(CC(=O)N3C[C@@H](F)C[C@H]3CO[C@H]3CC[C@H](C(=O)O)CC3)c(F)c2o1
2960	171	2.7	O=C(Nc1cc(F)c(CC(=O)N2C[C@@H](F)C[C@H]2CO[C@H]2CC[C@H](C(=O)O)CC2)cc1Cl)N1CCc2ccccc21
–	290	12	Cc1cccc2oc(Nc3ccc(CC(=O)N4C[C@@H](F)C[C@H]4CO[C@H]4CC[C@H](C(=O)O)CC4)cc3Cl)nc12
–	1030	40	O=C(Cc1ccc(Nc2nc3cccc(F)c3o2)c(Cl)c1)N1C[C@@H](F)C[C@H]1CO[C@H]1CC[C@H](C(=O)O)CC1
508	138	5.9	O=C(Cc1ccc(Nc2nc3ccccc3o2)c(Cl)c1)N1C[C@@H](F)C[C@H]1CO[C@H]1CC[C@H](C(=O)O)CC1
–	418	14	O=C(Nc1ccc(CC(=O)N2C[C@@H](F)C[C@H]2CO[C@H]2CC[C@H](C(=O)O)CC2)cc1Cl)c1nccc2ccccc12
448	131	4.4	Cc1ccc(F)cc1Nc1nc2ccc(CC(=O)N3C[C@@H](F)C[C@H]3CO[C@H]3CC[C@H](C(=O)O)CC3)cc2o1
–	630	20	O=C(Cc1ccc(Nc2nc3ccc(F)cc3o2)c(Cl)c1)N1C[C@@H](F)C[C@H]1CO[C@H]1CC[C@H](C(=O)O)CC1
93	70	7.8	Cn1cc(C(=O)Nc2cc(Cl)c(CC(=O)N3C[C@@H](O)C[C@H]3CO[C@H]3CC[C@H](C(=O)O)CC3)cc2Cl)c2ccccc21
–	370	12	Cn1cc(C(=O)Nc2cc(F)c(CC(=O)N3CCC[C@H]3CO[C@H]3CC[C@H](C(=O)O)CC3)cc2Cl)c2ccccc21
1880	241	5.5	Cn1cc(C(=O)Nc2cc(Cl)c(CC(=O)N3C[C@@H](F)C[C@H]3CO[C@H]3CC[C@H](C(=O)O)CC3)cc2Cl)c2ccccc21
2150	196	2.7	O=C(Nc1ccc(CC(=O)N2C[C@@H](F)C[C@H]2CO[C@H]2CC[C@H](C(=O)O)CC2)cc1Cl)c1nsc2ccccc12
–	1680	12	Cc1cc(F)ccc1Nc1nc2ccc(CC(=O)N3C[C@@H](F)C[C@H]3CO[C@H]3CC[C@H](C(=O)O)CC3)c(F)c2o1
848	108	8.5	O=C(Nc1cc(F)c(CC(=O)N2C[C@@H](F)C[C@H]2CO[C@H]2CC[C@H](C(=O)O)CC2)cc1Cl)c1n[nH]c2ccccc12
358	223	7.3	O=C(Cc1ccc(Nc2nc3cc(F)ccc3o2)c(Cl)c1)N1C[C@@H](F)C[C@H]1CO[C@H]1CC[C@H](C(=O)O)CC1
307	176	7.5	O=C(Nc1cc(F)c(CC(=O)N2C[C@@H](F)C[C@H]2CO[C@H]2CC[C@H](C(=O)O)CC2)cc1Cl)c1nsc2ccccc12
452	45	6.4	Cn1cc(C(=O)Nc2cc(F)c(CC(=O)N3C[C@@H](O)C[C@H]3CO[C@H]3CC[C@H](C(=O)O)CC3)cc2Cl)c2ccccc21
912	439	2.8	Cc1ccc(F)cc1Nc1nc2ccc(CC(=O)N3C[C@@H](F)C[C@H]3CO[C@H]3CC[C@H](C(=O)O)CC3)c(F)c2o1
–	1670	32	O=C(Nc1cc(F)c(CC(=O)N2C[C@@H](F)C[C@H]2CO[C@H]2CC[C@H](C(=O)O)CC2)cc1Cl)c1nccc2ccccc12
